Lung fibro prol: antiproliferative effect on LL 47 fibroblasts – human, LL 47 cells, CellTiter-Glo luminescence, primary screen; viability, % at 10 µM; AID 719, 2007; LL 47 human lung fibroblast viability, ATP luminescence; stronger effect = lower value; 85,000 compounds, 1.1% hits;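 active = viability at or below 50% in the single dose screen; inactive = viability above 50%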;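 also: compound exposure lasted 72 h before the ATP readout; 100% = median luminescence of untreated cell-only wells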
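Times – overnight cell rest, 72 h compound treatment at 37 °C · Test system – human lung fibroblast line LL 47, low passage · Amount – 1,150 cells in each well · Controls – cell-only wells, no compound · Doses – 0.1% DMSO in all compound wells · Measured by – CellTiter-Glo luminescence · Buffer or medium – IMEM plus 15% FBS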
HCT116 bCat-KO: primary screen for growth suppressors in beta-catenin knockout HCT116 cells (colon tumor, human). HCT116 beta-catenin knockout viability, CellTiter-Glo, 60 h; stronger effect = lower value. viability, % at 10 µM. 140,000 compounds, 1.5% hits. AID 818, 2007;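 active = viability at or under a set limit, the compound median less 4 SD, cut at about 6% in these data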;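 also: 0% = Hyamine 1622 control at 20 µM and 100% = untreated cell control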
HUVEC prolif 384: inhibitors of HUVEC proliferation, primary screen, cell-based, 384-well. CellTiter-Glo luminescence, 72 h; stronger effect = lower value. viability, % at 10 µM (by protocol). 86,000 compounds, 1.1% hits. AID 648, 2007;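 active = viability at or below 30%; inactive = viability above 30%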;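 also: 100% = median luminescence of DMSO-only cell control wells on each plate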
PTEN del growth: growth suppression of PTEN-null HCT116, primary screen, cell-based, CellTiter-Glo. HCT116 PTEN-null viability, 60 h; stronger effect = lower value. viability, % at 10 µM. 140,000 compounds, 1.2% hits;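 active = viability at or below a set limit, 4 SD under the median of all tested compounds, cut at about 3.7% in these data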;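 also: PTEN knockout HCT116 line with beta catenin targeted HCT116 as companion control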
H69AR inhibit: proliferation blockers of H69AR lung cancer cells, primary screen, cell-based, human, 86K library. H69AR lung tumor viability, ATP luminescence, 72 h; stronger effect = lower value. viability, % at 10 µM. 85,000 compounds, 6% hits. AID 598, 2007;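 active = viability at or below 40%; inactive = viability above 40%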;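 also: multidrug resistant small cell line overexpressing MRP-1 efflux transporter; 100% = mean luminescence of untreated control wells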
* = called active by the depositor; . = not tested or not shown. The full list was thinned out, with hits kept by preference.

SMILES | Lung fibro prol | HCT116 bCat-KO | HUVEC prolif 384 | PTEN del growth | H69AR inhibit
CCN(CC)S(=O)(=O)c1ccc(C)c(NC(=O)CSc2ncc(C(F)(F)F)cc2Cl)c1 | . | 93.7 | . | 94.0 | .
CCOC(=O)C1=C(O)/C(=C/c2cn(CC(=O)N3CCCC3)c3ccccc23)SC1=Nc1ccccc1 | 56.0 | 65.4 | 61.0 | 54.0 | 11.5*
Cc1cnc(C(=O)OCC(=O)Nc2ccc(C)c(S(=O)(=O)N3CCCCC3)c2)cn1 | . | 95.0 | . | 97.9 | .
CCc1c(C)nc2ncnn2c1NCCc1ccc(OC)cc1 | 68.0 | 15.4 | 79.6 | 14.8 | 12.6*
CC1=C/C(=C\c2ccc3c(c2)OCO3)C(=O)S1 | 105.1 | 99.4 | 82.2 | 88.0 | 68.3
COc1ccc2[nH]c(=O)c(CN(Cc3cccs3)S(=O)(=O)c3c(C)ccc4nsnc34)cc2c1 | 68.7 | 24.6 | 64.6 | 15.5 | 2.7*
Cc1cc(S(=O)(=O)N2CCN(Cc3ccc4c(c3)OCO4)CC2)cc(C)c1N1CCCC1=O | 84.9 | 35.6 | 19.8* | 35.3 | 69.9
Oc1c(C(Nc2ccccn2)c2cccnc2)cc(Cl)c2cccnc12 (centres undefined) | . | 3.6* | . | 3.9 | .
CCOC(=O)c1nnc(-c2ccccc2)nc1Sc1c(Cl)cccc1Cl | 89.5 | 22.6 | 68.1 | 55.1 | 1.9*
O=C1C=C(NCc2ccc(Cl)cc2)CCC1 | . | 86.1 | . | 82.5 | .
CC(C)C(C)(C#N)NC(=O)CSc1nnc(-c2ccccc2)o1 (centres undefined) | 102.6 | 98.9 | 100.9 | 105.7 | 90.7
O=C(Nc1ccc(Oc2ccccc2)cc1)C1CCCN(c2ncccn2)C1 (centres undefined) | 92.2 | 98.6 | 85.1 | 91.6 | 39.6*
CCC(c1nnnn1Cc1ccco1)N(Cc1ccccc1OC)Cc1cc2cc(C)ccc2[nH]c1=O (centres undefined) | 85.9 | 55.4 | 81.3 | 40.0 | 78.8
CS(=O)(=O)Cc1nc2ccccc2oc1=O | 106.9 | 54.3 | 112.1 | 46.5 | 22.1*
CC(=O)n1c2ccccc2c2ccccc21 | . | 99.8 | . | 105.8 | .
CCOC(=O)c1ccccc1NS(=O)(=O)c1ccc(OCC)cc1 | 64.5 | 15.4 | 65.0 | 18.7 | 12.7*
CN(C)C(=O)c1ccc(NC(=O)c2cccnc2)cc1 | 93.0 | 99.6 | 103.5 | 107.6 | 39.1*
Cc1sc2nc(SCC(=O)NCc3ccco3)n(CCc3ccccc3)c(=O)c2c1C | 46.9* | 92.9 | 60.5 | 101.1 | 22.2*
CN(c1ccccc1)S(=O)(=O)c1cccc(NC(=O)CSc2ncc(C(F)(F)F)cc2Cl)c1 | . | 90.7 | . | 95.7 | .
Cc1cccc(NC(=S)NCC(c2cccnc2)N(C)C)c1C (centres undefined) | . | 87.9 | . | 101.5 | .
C=CCn1c(SCC(=O)Nc2nc(C)cs2)nnc1C(NC(=O)c1ccccc1)C(C)C (centres undefined) | 100.0 | 94.3 | 93.5 | 96.1 | 13.9*
O=C(c1cncc(Br)c1)N1CCCc2ccccc21 | 99.2 | 94.4 | 100.3 | 92.8 | 105.1
Cc1ccc(C)c(NC(=S)N(CCc2nc3cc(C)c(C)cc3[nH]2)Cc2cccnc2)c1 | . | 86.9 | . | 89.7 | .
COc1ccc(-c2nc3scc(-c4ccccc4)n3n2)cc1 | 73.8 | 79.1 | 67.2 | 81.5 | 31.4*
COc1ccccc1C(=O)N/C(=C\c1ccc2c(c1)OCO2)C(=O)NCCc1nc2ccccc2[nH]1 | . | 102.2 | . | 91.5 | .
SMILES | Lung fibro prol | HCT116 bCat-KO | HUVEC prolif 384 | PTEN del growth | H69AR inhibit
CC(c1ccccc1)N(NC(=O)C(O)(c1ccccc1)c1ccccc1)C(=O)c1ccccc1 (centres undefined) | . | 36.1 | . | 1.7* | .
CCCn1c(=S)[nH]c2cc(OC)c(OC)cc2c1=O | 93.2 | 82.4 | 89.5 | 90.7 | 35.4*
O=C(ONc1ccc(N=NC(=O)c2ccccc2O)cc1)c1ccccc1 | 70.1 | 36.8 | 36.5 | 18.2 | 11.6*
COCc1cc(C)nc(Nc2ccccc2C)c1C#N | 83.8 | 91.8 | 91.1 | 97.1 | 97.9
O=C1CSC(c2cn(-c3ccccc3)nc2-c2cc3ccccc3oc2=O)N1Cc1ccccc1 (centres undefined) | 100.4 | 55.0 | 77.2 | 45.6 | 24.3*
Cn1cc([N+](=O)[O-])c(C(=O)Nc2nc(-c3ccc(Cl)cc3)cs2)n1 | . | 2.1* | . | 1.4* | .
CCn1cc(C(=O)Nc2nncs2)c(=O)c2cc(F)c(N3CCN(C(=O)c4ccco4)CC3)cc21 | 105.5 | . | 80.2 | . | 71.7
N#Cc1c(Oc2ccc3ccccc3c2)sc(C(=O)c2ccccc2)c1N | . | 16.3 | . | 14.3 | .
COCCn1c(=NC(=O)/C=C/c2ccccc2)sc2cc(NC(C)=O)ccc21 | . | 88.6 | . | 89.4 | .
O=C(Cn1cc(C(F)(F)F)cc(Cl)c1=O)Nc1cc(S(=O)(=O)N2CCOCC2)ccc1Cl | . | 89.2 | . | 88.2 | .
Cc1ccc(S(=O)(=O)NC(=O)c2cc(C)n(-c3ccc(N(C)C)cc3)c2C)cc1 | . | 93.8 | . | 89.7 | .
C/C(=N/NC(=O)c1cccs1)c1ccc(N2CCOCC2)cc1 | . | 105.3 | . | 97.9 | .
Cc1ccc(SCC(=O)Nc2ccc(F)cc2[N+](=O)[O-])cc1C | . | 92.9 | . | 88.4 | .
Cc1cc2nc(-c3ccc(SCC(=O)N4CCN(C(=O)c5ccco5)CC4)nc3)[nH]c2cc1C | 72.3 | 12.2 | 30.2 | 10.0 | 12.3*
O=C(CC1Nc2ccccc2NC1=O)Nc1cc(Cl)cc(Cl)c1 (centres undefined) | 100.9 | 1.9* | 75.0 | 3.6* | 44.3
CCOC(=O)c1[nH]c(C)c(C(=O)NCc2ccc(Cl)cc2)c1C | 105.2 | 90.0 | 79.0 | 88.0 | 88.2
CCCS(=O)(=O)c1c(S(=O)(=O)CCC)c2c3ccccc3ccn2c1C(=O)OC | 83.5 | 40.6 | 74.0 | 49.3 | 26.7*
O=[N+]([O-])c1ccc(Cl)cc1Sc1nc2ccccc2o1 | 94.6 | 9.4 | 41.2 | 8.6 | 24.8*
CNc1sc(C(=O)c2cccs2)c(N)c1-c1nc2ccccc2s1 | 83.0 | 79.5 | 59.8 | 81.4 | 62.6
Cc1ccc2cccc(N=Cc3c(C)[nH]n(-c4ccccc4)c3=O)c2n1 | . | 2.8* | . | 2.5* | .
CC1CCc2ccc(F)cc2N1S(=O)(=O)c1cccs1 (centres undefined) | 89.2 | 43.8 | 83.2 | 45.8 | 27.4*
O=c1ccn(-c2cccc(C(F)(F)F)c2)nc1-c1ccn(-c2cccc(Cl)c2)n1 | . | 79.8 | . | 70.8 | .
CC(C)CC(=O)NNC(=O)C(C)C | . | 101.6 | . | 99.8 | .
COc1ccc(CNC(=O)/C(C#N)=C2\N=C(NC(=O)c3cccs3)c3ccccc32)cc1 | . | 92.2 | . | 88.4 | .
COc1cccc2cc(C(=O)NCc3ccco3)c(=Nc3ccc(C(=O)O)cc3)oc12 | 85.5 | 66.8 | 77.9 | 49.0 | 11.9*
Cc1ccc(C(=O)c2coc3c2C(=O)C(=O)c2ccccc2-3)cc1 | 47.0* | 1.8* | 3.5* | 1.4* | 1.8*
Cc1nc(S(=O)(=O)N(C)c2ccccc2)c(C#N)c(C)c1Cl | 39.4* | 3.3* | 83.4 | 4.1 | 4.2*
